By pKB is commonly meant the KB on a negative log10 scale, so that one unit is a factor of ten.

Format in all cases: tissue-based
What all share (settings): Oryctolagus cuniculus, target entry is the homologue from another species

The target of test [1] is 5-hydroxytryptamine receptor 1B (Homo sapiens) (UniProt P28222). Description: Dissociation equilibrium constant against the vascular 5-hydroxytryptamine 1B like receptor in the rabbit saphenous vein. In a few lines:
(§1)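 Saphenous vein rings (4–5 mm) from male New Zealand white rabbits, killed with pentobarbitone 80 mg/kg iv and exsanguination, mounted on tungsten wires. Phenoxybenzamine 0.3 μM for 30 min, washed out, 1 μM 5HT viability check. Cumulative 5HT curve, then after 60 min recovery a test compound curve. Non-agonists tested as 5HT antagonists, giving apparent pKB.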

Test [2] has as its target 5-hydroxytryptamine receptor 2A (Homo sapiens) (UniProt P28223). Kind of test: Dissociation equilibrium constant against the vascular 5-hydroxytryptamine 2A receptor in the rabbit […] aorta.
Test [3] concerns the target 5-hydroxytryptamine receptor 1B (Homo sapiens) (UniProt P28222). Kind of test: The dissociation equilibrium constant (pKB=-log KB) of compound was determined against the vascular 5-hydroxytryptamine 1B like receptor in the rabbit saphenous vein(RbSV); NS=non surmountable. Summed up:
as §1

Activity calls are given as the source filed them. No cut-off for these calls is given here.

Sequence of 5-hydroxytryptamine receptor 2A (Homo sapiens) (P28223 whole entry): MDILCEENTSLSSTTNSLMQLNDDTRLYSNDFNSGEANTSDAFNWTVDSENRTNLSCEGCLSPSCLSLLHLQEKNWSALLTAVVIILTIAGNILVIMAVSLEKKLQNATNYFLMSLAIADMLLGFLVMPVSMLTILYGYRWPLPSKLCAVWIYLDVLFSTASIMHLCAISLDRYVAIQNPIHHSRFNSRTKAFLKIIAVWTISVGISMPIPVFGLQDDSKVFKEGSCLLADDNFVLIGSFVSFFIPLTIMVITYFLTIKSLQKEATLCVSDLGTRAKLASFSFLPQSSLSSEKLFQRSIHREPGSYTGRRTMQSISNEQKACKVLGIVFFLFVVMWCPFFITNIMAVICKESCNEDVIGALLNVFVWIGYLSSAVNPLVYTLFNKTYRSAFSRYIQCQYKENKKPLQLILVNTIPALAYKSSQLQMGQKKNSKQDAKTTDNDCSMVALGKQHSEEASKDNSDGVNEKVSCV
Sequence of 5-hydroxytryptamine receptor 1B (Homo sapiens) (P28222 whole entry): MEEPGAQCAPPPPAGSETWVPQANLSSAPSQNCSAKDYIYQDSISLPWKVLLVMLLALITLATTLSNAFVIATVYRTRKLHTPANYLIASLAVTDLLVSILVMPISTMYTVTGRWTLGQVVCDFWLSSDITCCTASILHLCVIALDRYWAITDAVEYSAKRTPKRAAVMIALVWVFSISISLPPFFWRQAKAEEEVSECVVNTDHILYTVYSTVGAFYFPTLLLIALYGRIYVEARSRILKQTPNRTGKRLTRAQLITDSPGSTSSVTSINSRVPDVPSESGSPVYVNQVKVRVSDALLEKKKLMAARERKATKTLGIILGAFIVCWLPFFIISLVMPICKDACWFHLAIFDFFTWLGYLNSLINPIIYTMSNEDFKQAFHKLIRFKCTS

For the compound `CC(C)OC(=O)c1[nH]c2ccc(CCN3C(=O)NC(C)(C)C3=O)cc2c1C1=CCN(C)CC1`, the negative logarithm of the KB (pKB) in test [1] was 6.34; in test [2], < 5.
For `COC(=O)c1[nH]c2ccc(CN3C(=O)NC(C)(C)C3=O)cc2c1CCN(C)C`, the values for the pKB in test [1] and in test [2] were 6.45 and 5.03, respectively.
For `CCOC(=O)c1[nH]c2ccc(CCC3COC(=O)N3)cc2c1CCN(C)C` (stereo unspecified), in that order: 7.21 and 6.76.
The matching figures for `CCOC(=O)c1[nH]c2ccc(CCN3C(=O)CNC3=O)cc2c1C1CCN(C)CC1`: < 5 and < 5.
With `COC(=O)c1[nH]c2ccc(CCN3C(=O)CNC3=O)cc2c1-c1ccncc1`, the pKB result in test [3] is “inactive”. Further, the pKB in test [2] was < 5.
Turning to `CC(C)OC(=O)c1[nH]c2ccc(CN3C(=O)NC(C)(C)C3=O)cc2c1CCN(C)C`, the pKB in test [1] and in test [2] was 5.62 throughout.
Consider `CCOC(=O)c1[nH]c2ccc(CN3C(=O)CNC3=O)cc2c1CCN(C)C`, for which the pKB stood at 5.32 in test [1] and 5.86 in test [2].
For `CC(C)OC(=O)c1[nH]c2ccc(CCN3C(=O)NC(C)(C)C3=O)cc2c1-c1ccncc1`, in that order: 5.25 and < 5.
The matching figures for `CCOC(=O)c1[nH]c2ccc(CN3C(=O)NC(C)(C)C3=O)cc2c1CCN(C)C`: 6.54 and 5.52.
For the compound `COC(=O)c1[nH]c2ccc(CN3C(=O)CNC3=O)cc2c1CCN(C)C`, the pKB in test [1] came to 5.41; in test [2] it was 5.15.
The matching figures for `CN(C)CCc1c(C(=O)O)[nH]c2ccc(CCN3C(=O)CNC3=O)cc12`: 6.17 and < 5.
In the case of `COC(=O)c1[nH]c2ccc(CCN3C(=O)NC(C)(C)C3=O)cc2c1CCN(C)C`, the negative-log KB (pKB) in test [1] was 6.88; in test [2], 5.02.
With `CCOC(=O)c1[nH]c2ccc(CCN3C(=O)CNC3=O)cc2c1C1=CCN(C)CC1`, the results for the pKB in test [1] and in test [2] were 5.88 and < 5, respectively.
Take `CCOC(=O)c1[nH]c2ccc(CC3COC(=O)N3)cc2c1CCN(C)C` (stereo unspecified): the negative logarithm of the KB (pKB) was found to be 6.12 in test [1] and 5.66 in test [2].
The matching figures for `CC(C)OC(=O)c1[nH]c2ccc(CCN3C(=O)CNC3=O)cc2c1CCN(C)C`: 6.85 and 6.57.
For `CCOC(=O)c1[nH]c2ccc(CCN3C(=O)c4ccccc4C3=O)cc2c1CCN(C)C`, in that order: 7.54 and 6.26.
As for `COC(=O)c1[nH]c2ccc(CCN3C(=O)CNC3=O)cc2c1CCN(C)C`, the negative logarithm of the KB (pKB) in test [1] is 6.97; in test [2], < 5.
On to `CCOC(=O)c1[nH]c2ccc(CCN3C(=O)CSC3=O)cc2c1CCN(C)C`, for which the negative-log KB (pKB) came to 7.72 in test [1] and 7.56 in test [2].
The matching figures for `CCOC(=O)c1[nH]c2ccc(CCN3C(=O)NC(C)(C)C3=O)cc2c1CCN(C)C`: 7.34 and 5.23.
The matching figures for `CCOC(=O)c1[nH]c2ccc(CCN3C(=O)CCC3=O)cc2c1CCN(C)C`: 6.78 and 6.3.
The matching figures for `CCOC(=O)c1[nH]c2ccc(CCN3C(=O)c4ccccc4C3=O)cc2c1C1=CCN(C)CC1`: 6.42 and 5.02.
Regarding `COC(=O)c1[nH]c2ccc(CCN3C(=O)c4ccccc4C3=O)cc2c1CCN(C)C`, the results for the negative-log KB (pKB) in test [1] and in test [2] were 7.39 and 5.66, respectively.
The matching figures for `CN(C)CCc1c(C(N)=O)[nH]c2ccc(CC3COC(=O)N3)cc12` (stereo unspecified): 4.75 and < 4.5.
For `CN(C)CCc1c(Br)[nH]c2ccc(CC3COC(=O)N3)cc12` (stereo unspecified), in that order: 5.86 and < 5.
For `COC(=O)c1[nH]c2ccc(CCN3CCOC3=O)cc2c1CCN(C)C`, in that order: 6 and < 5.
Consider `CC(C)OC(=O)c1[nH]c2ccc(CCN3C(=O)NC(C)(C)C3=O)cc2c1CCN(C)C`, for which the pKB was 6.82 in test [1] and 5.8 in test [2].
The matching figures for `CCOC(=O)c1[nH]c2ccc(CCN3C(=O)CNC3=O)cc2c1-c1ccncc1`: 5.29 and < 5.
The matching figures for `CCOC(=O)c1[nH]c2ccc(CCN3CCCC3=O)cc2c1CCN(C)C`: 6.1 and 5.5.
The matching figures for `CN(C)CCc1c(C#N)[nH]c2ccc(CC3COC(=O)N3)cc12` (stereo unspecified): 4.8 and 4.6.
In the case of `CCOC(=O)c1[nH]c2ccc(CCC3NC(=O)N(C)C3=O)cc2c1CCN(C)C` (stereo unspecified), the pKB in test [1] came to 7.3; in test [2], 6.2.
The matching figures for `COC(=O)c1[nH]c2ccc(CCC3COC(=O)N3)cc2c1CCN(C)C` (stereo unspecified): 6.61 and 5.88.
The matching figures for `CN(C)CCc1c(C(=O)OCc2ccccc2)[nH]c2ccc(CCN3C(=O)CNC3=O)cc12`: 7.91 and 7.3.
For the compound `CN(C)CCc1c(C(=O)OC2CCCCC2)[nH]c2ccc(CCN3C(=O)NC(C)(C)C3=O)cc12`, the pKB was found to be 5.95 in test [1] and 4.77 in test [2].

(Values after ChEMBL document CHEMBL1130209, “A novel series of 2,5-substituted tryptamine derivatives as vascular 5HT1B/1D receptor antagonists” (J Med Chem, 1997).)
